In ChEMBL document CHEMBL4152271, “Polypharmacological profile of 1,2-dihydro-2-oxo-pyridine-3-carboxamides in the endocannabinoid system” (Eur J Med Chem, 2018):
Active and inactive are the calls of the source. The calls are words filed in the database; no cut-off is given here.

Experiments:
[1] = molecular target: T1, Lysophosphatidylserine lipase ABHD12 (Homo sapiens, UniProt Q8N2K0); experiment: Inhibition of human ABHD12 expressed in HEK293 cells using 2-OG as substrate preincubated for 30 mins followed by substrate addition and measured after 5 mins by liquid scintillation spectroscopic method; type: cell-based
T1 sequence (Q8N2K0 whole entry): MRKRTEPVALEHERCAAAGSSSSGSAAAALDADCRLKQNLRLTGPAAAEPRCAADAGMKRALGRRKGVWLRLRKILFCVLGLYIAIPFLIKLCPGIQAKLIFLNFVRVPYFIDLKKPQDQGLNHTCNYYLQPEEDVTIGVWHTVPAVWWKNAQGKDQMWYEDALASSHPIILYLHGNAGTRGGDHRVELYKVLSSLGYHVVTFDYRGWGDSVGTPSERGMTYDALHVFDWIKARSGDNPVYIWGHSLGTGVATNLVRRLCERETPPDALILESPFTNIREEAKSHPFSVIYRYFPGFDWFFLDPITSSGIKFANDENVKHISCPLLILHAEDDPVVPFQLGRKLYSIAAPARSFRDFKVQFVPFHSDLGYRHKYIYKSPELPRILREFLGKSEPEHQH
Summary of the method: (§1)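 Homogenate (40 µg) of HEK293 cells stably transfected with hABHD6 or hABHD12, compound preincubated 30 min at 37 °C in […], 0.1% BSA, pH 7.6. DMSO vehicle; WWL70 10 µM or THL 20 µM as positive controls. 10 µM 2-OG added for 5 min at 37 °C, stopped with CHCl₃:MeOH. Aqueous phase counted; no-enzyme blanks and non-transfected HEK293 hydrolysis subtracted.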

[2] = molecular target: T2, Fatty-acid amide hydrolase 1 (Homo sapiens, UniProt O00519); experiment: Inhibition of FAAH in human U937 cells using AEA containing [ethanolamine-1-3H]AEA as substrate preincubated for 30 mins followed by substrate addition and measured after 15 mins by liquid scintillation spectroscopic method; type: cell-based
T2 sequence (O00519 whole entry): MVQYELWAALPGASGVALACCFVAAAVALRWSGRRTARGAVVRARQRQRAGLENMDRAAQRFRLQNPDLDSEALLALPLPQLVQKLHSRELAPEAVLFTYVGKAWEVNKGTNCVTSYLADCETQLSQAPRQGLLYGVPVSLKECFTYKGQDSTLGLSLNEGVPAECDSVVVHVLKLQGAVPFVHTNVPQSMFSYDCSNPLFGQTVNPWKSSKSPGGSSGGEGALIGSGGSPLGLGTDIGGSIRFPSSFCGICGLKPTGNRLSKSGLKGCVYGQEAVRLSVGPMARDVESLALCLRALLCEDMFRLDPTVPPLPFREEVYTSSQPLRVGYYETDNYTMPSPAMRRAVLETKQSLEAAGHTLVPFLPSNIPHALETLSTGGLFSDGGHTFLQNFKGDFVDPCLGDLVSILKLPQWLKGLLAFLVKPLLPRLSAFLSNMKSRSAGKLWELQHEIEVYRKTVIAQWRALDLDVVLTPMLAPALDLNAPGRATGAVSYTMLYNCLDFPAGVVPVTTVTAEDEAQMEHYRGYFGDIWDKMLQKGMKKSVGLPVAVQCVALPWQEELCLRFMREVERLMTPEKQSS
Summary of the method: (§2)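 U937 cell homogenate (100 µg) in 10 mM Tris-HCl, 1 mM EDTA, pH 8, 0.1% fatty acid-free BSA. Compound at 10 µM screening concentration, 30 min at 37 °C. FAAH: 100 nM AEA with 1 nM [³H]AEA tracer. MAGL: 1 µM 2-OG with 1 nM tritiated tracer. Both 15 min at 37 °C, stopped with CHCl₃:MeOH (1:1), aqueous phase counted.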

[3] = molecular target: T3, Monoglyceride lipase (Homo sapiens, UniProt Q99685); experiment: Inhibition of MAGL in human U937 cells using 2-OG containing […] as substrate preincubated for 30 mins followed by substrate addition and measured after 15 mins by liquid scintillation spectroscopic method; type: cell-based; summary of the method: as §2
T3 sequence (Q99685 whole entry): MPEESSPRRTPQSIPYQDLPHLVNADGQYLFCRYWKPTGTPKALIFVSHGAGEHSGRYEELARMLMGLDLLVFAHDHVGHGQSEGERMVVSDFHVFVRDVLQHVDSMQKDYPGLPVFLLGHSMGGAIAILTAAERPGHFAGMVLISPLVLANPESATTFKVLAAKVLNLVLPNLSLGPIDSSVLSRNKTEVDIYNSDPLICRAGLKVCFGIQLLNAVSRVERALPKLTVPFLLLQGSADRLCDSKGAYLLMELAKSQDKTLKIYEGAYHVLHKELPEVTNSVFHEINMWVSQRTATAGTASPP

[4] = organism: Homo sapiens; experiment: Selectivity ratio of Ki for human CB1 receptor to Ki for human CB2 receptor
Summary of the method: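 Membranes expressing hCB1 or hCB2 (stably transfected CHO) in 50 mM Tris-HCl, 2.5 mM EDTA, 5 mM MgCl₂, 0.5% fatty acid-free BSA, pH 7.4. Incubated with compound and 0.5 nM [³H]CP55,940 for 90 min at 30 °C. Nonspecific binding with 10 µM […]. GF/B filtration, radioactivity counted, Ki derived. Mean ± SD, at least 3 experiments in triplicate.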

[5] = molecular target: T4, Cannabinoid receptor 2 (Homo sapiens, UniProt P34972); experiment: Displacement of [3H]-CP55940 from human CB2 receptor expressed in CHO cell membranes after 90 mins
Summary of the method: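 Membranes expressing hCB1 or hCB2 (stably transfected CHO) in 50 mM Tris-HCl, 2.5 mM EDTA, 5 mM MgCl₂, 0.5% fatty acid-free BSA, pH 7.4. Nonspecific binding with 10 µM […]. GF/B filtration, radioactivity counted, Ki derived. Mean ± SD, at least 3 experiments in triplicate.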

[6] = molecular target: T5, Cannabinoid receptor 1 (Homo sapiens, UniProt P21554); experiment: Displacement of [3H]-CP55940 from human CB1 receptor expressed in CHO cell membranes after 90 mins
[7] = molecular target: T6, Monoacylglycerol lipase ABHD6 (Homo sapiens, UniProt Q9BV23); experiment: Inhibition of human ABHD6 expressed in HEK293 cells using 2-OG as substrate preincubated for 30 mins followed by substrate addition and measured after 5 mins by liquid scintillation spectroscopic method; type: cell-based; summary of the method: as §1
T6 sequence (Q9BV23 whole entry): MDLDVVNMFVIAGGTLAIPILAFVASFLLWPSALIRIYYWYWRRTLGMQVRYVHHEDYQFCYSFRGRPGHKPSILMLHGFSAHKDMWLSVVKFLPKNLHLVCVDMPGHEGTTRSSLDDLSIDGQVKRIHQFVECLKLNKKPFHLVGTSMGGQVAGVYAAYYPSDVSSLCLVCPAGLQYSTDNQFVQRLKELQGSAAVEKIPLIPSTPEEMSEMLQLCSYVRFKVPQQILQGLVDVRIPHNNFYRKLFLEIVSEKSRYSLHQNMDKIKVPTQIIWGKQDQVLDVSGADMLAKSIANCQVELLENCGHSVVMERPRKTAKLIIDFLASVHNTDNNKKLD

[8] = test system: U-937; experiment: Inhibition of [ethanolamine-1-3H]AEA/unlabeled AEA uptake in human U937 cells preincubated for 15 mins followed by [ethanolamine-1-3H]AEA/unlabeled AEA addition and measured after 15 mins by scintillation counting method; type: functional, cell-based
Summary of the method: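 Intact U937 cells (0.5x10⁶ per sample) in RPMI, preincubated with compound for 15 min at 37 °C. Then 1 nM [ethanolamine-1-³H]AEA plus unlabeled AEA (final 100 nM) added for 15 min. Stopped by rapid filtration and ice-cold PBS/1% BSA washes, radioactivity counted. At least three experiments in triplicate, mean ± SD.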

[9] = test system: U-937; experiment: Cytotoxicity against human U937 cells assessed as decrease in cell viability at 0.6 to 40 uM after 48 hrs by MTT assay; type: functional, cell-based
Summary of the method: (§3)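 U251MG (EMEM, 10% FBS) or U937 (RPMI 1640, 10% FBS) cells plated at 4x10³/well for 24h, then exposed to compounds (0–40 µM) for 48 h at 37°C. MTT reduction, formazan read at 595 nm. Viability as % of untreated control. Five independent experiments in triplicate, mean ± SD, ANOVA with Bonferroni.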

[10] = molecular target: T5, Cannabinoid receptor 1; experiment: Agonist activity at human CB1 receptor expressed in CHO cell membranes after 90 mins by [35S]GTPgammaS binding assay; type: functional, cell-based
[11] = molecular target: T4, Cannabinoid receptor 2; experiment: Agonist activity at human CB2 receptor expressed in CHO cell membranes after 90 mins by [35S]GTPgammaS binding assay; type: functional
Summary of the method: (§4)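 Membranes (5 µg) of hCB2-expressing cells in 50 mM Tris-HCl, 3 mM MgCl₂, 0.2 mM EDTA, 100 mM NaCl, 0.5% fatty acid-free BSA, pH 7.4, with 10 µM GDP and 0.1 nM [³⁵S]GTPγS. Kept on ice, started by vehicle or compound, 90 min at 30 °C. Nonspecific binding with 10 µM GTPγS. Filtered on GF/B, radioactivity counted. At least three experiments in triplicate, mean ± SD.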

[12] = molecular target: T4, Cannabinoid receptor 2; experiment: Agonist activity at human CB2 receptor expressed in CHO cell membranes after 90 mins by [35S]GTPgammaS binding assay relative to control; type: functional; summary of the method: as §4
[13] = test system: U-251; experiment: Cytotoxicity against human U251MG cells assessed as decrease in cell viability at 0.6 to 40 uM after 48 hrs by MTT assay; type: functional, cell-based; summary of the method: as §3

T5 sequence (P21554 whole entry): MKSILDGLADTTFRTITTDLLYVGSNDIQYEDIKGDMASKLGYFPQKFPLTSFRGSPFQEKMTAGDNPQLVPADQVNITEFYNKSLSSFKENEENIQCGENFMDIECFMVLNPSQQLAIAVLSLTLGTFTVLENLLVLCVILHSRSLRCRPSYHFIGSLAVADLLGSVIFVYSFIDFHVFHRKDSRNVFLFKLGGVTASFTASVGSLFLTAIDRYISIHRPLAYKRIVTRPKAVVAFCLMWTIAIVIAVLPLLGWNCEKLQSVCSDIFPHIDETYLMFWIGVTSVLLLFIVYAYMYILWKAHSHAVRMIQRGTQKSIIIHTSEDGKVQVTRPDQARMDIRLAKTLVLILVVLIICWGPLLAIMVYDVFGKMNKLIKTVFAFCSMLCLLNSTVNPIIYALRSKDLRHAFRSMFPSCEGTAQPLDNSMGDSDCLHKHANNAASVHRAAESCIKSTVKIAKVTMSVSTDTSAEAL
T4 sequence (P34972 whole entry): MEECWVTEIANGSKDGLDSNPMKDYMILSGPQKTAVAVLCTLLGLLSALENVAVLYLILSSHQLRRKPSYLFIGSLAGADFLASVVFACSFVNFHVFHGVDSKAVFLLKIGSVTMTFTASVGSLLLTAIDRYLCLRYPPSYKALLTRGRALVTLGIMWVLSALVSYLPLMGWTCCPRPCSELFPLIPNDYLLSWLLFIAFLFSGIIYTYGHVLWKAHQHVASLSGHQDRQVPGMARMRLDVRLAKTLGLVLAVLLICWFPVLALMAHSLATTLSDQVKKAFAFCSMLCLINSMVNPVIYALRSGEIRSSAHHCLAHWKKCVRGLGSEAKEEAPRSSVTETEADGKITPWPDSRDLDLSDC

SMILES | IC50 [1] [µM] | IC50 [2] [µM] | IC50 [3] [µM] | Ratio Ki [4] | Ki [5] [µM] | Ki [6] [µM] | IC50 [7] [µM] | IC50 [8] [µM] | Activity [9] | EC50 [10] [µM] | EC50 [11] [µM] | Emax [12] [%] | Activity [13]
COc1ccc(-c2cn(Cc3ccc(F)cc3)c(=O)c(C(=O)NC3CCCCCC3)c2-c2ccccc2)cc1 | > 10 | > 10 | > 10 | 2 to 54 | > 10 | > 10 | > 10 | > 10 |  |  |  |  | 
O=C(NC1CCCCCC1)c1c(-c2ccccc2)c(-c2ccccc2)cn(Cc2ccc(F)cc2)c1=O | > 10 | > 10 | > 10 | 2 to 54 | > 10 | > 10 | > 10 | > 10 |  |  |  |  | 
Cc1c(-c2ccccc2)cn(Cc2ccc(F)cc2)c(=O)c1C(=O)NC1CCCCCC1 | 2.5 | 0.07 | > 10 | 2 to 54 | 0.0069 | 0.0231 | > 10 |  | Active | 0.237 | 0.012 | 39 | inactive
Cc1ccnc(OCc2ccc(F)cc2)c1C(=O)NC1CCCCCC1 | > 10 | > 10 | > 10 | 2 to 54 | 0.0463 | 0.131 | > 10 | 0.58 | Active | 0.229 | 0.031 | 127 | inactive
COc1ccc(-c2cc(C(=O)NC3CCCCCC3)c(=O)n(Cc3ccc(F)cc3)c2)cc1 |  |  |  |  |  |  |  |  | Active |  |  |  | inactive
COc1ccc(-c2ccn(Cc3ccc(F)cc3)c(=O)c2C(=O)NC2CCCCCC2)cc1 | > 10 | > 10 | > 10 | 2 to 54 | > 10 | > 10 | > 10 | > 10 |  |  |  |  | 
